# Measured values pooled from the literature.
# Lines come from different studies, so protocols differ.
# Target: Serine/threonine-protein kinase 17A (STK17A, Homo sapiens, UniProt Q9UEE5)
# Sequence (Q9UEE5 1-414, as in one of the studies): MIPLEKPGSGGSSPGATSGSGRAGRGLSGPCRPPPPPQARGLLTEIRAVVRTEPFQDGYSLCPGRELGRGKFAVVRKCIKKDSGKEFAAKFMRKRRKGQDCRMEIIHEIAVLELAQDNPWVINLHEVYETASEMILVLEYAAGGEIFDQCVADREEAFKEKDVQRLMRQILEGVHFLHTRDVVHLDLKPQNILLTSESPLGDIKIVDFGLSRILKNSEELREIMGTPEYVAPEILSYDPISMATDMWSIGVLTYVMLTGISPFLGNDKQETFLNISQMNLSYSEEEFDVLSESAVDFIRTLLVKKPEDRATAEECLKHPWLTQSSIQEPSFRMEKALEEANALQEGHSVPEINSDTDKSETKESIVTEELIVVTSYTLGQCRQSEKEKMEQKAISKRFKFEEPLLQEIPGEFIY
SMILES,test,setting,quantity,value
CCN(CC)CCNC(=O)c1c(C)[nH]c(/C=C2\C(=O)Nc3ccc(F)cc32)c1C,cell-free assay,0.5 µM,remaining signal,26.7%
O=C(N[C@H]1CCCCC/C=C\C2C[C@@]2(C(=O)O)NC(=O)[C@@H]2C[C@@H](Oc3ccncc3)CN2C1=O)OC1CCCC1 (some centres unmarked),"binding, competition with immobilised ligand",1 µM,remaining binding,100%
CN1CC(Oc2cnc(C#N)cc2-c2ccn3nc(NC(=O)C4CC4)cc3c2)C1,"enzyme activity, inhibitor",1 µM,inhibition,10%
CNC(=O)c1cc(Oc2ccc(NC(=O)Nc3ccc(Cl)c(C(F)(F)F)c3)cc2)ccn1,cell-free assay,10 µM,inhibition,31%
N#CCCc1ccc2c(c1)-c1[nH]c3ccc([N+](=O)[O-])cc3c1CC(=O)N2,cell-free assay,0.5 µM,remaining signal,46.8%
O=C(Nc1cccc(Nc2ncc(Br)c(NCCc3cnc[nH]3)n2)c1)N1CCCC1,"enzyme activity, inhibitor, radiometric",1 µM,remaining activity,6%
Cc1ccc(Nc2nccc(N(C)c3ccc4c(C)n(C)nc4c3)n2)cc1S(N)(=O)=O,cell-free assay,10 µM,inhibition,14%
CCCOc1ccc([C@H]2[C@H](C(=O)O)[C@@H](c3ccc4c(c3)OCO4)CN2CC(=O)Nc2c(CC)cccc2CC)cc1,"cell-free assay, competition with immobilised ligand",1 µM,remaining binding,92%
NS(=O)(=O)c1ccc(CNc2nc(Nc3cccc(NC(=O)N4CCCC4)c3)ncc2Br)cc1,"enzyme activity, inhibitor, radiometric",1 µM,remaining activity,41%
CS(=O)(=O)N1CCCC(NC(=O)[C@H](CCC2CCCCC2)NC(=O)c2ccc(CNc3ncnc4c3nnn4-c3ccccc3)cc2)C1 (some centres unmarked),"cell-free assay, competition with immobilised ligand",0.1 µM,remaining binding,100%
CCCS(=O)(=O)Nc1ccc(F)c(C(=O)c2c[nH]c3ncc(-c4ccc(Cl)cc4)cc23)c1F,"enzyme activity, inhibitor",1 µM,inhibition,< 10%
NS(=O)(=O)c1ccc(CNc2nc(Nc3cccc(NC(=O)N4CCCC4)c3)ncc2C2CC2)cc1,"enzyme activity, inhibitor, radiometric",1 µM,remaining activity,79%
O=C1NC(=O)c2cc(Nc3ccc(F)cc3)c(Nc3ccc(F)cc3)cc21,cell-free assay,0.5 µM,remaining signal,104%
Cc1nn(CC(F)(F)F)cc1Nc1nccc(NCCc2cnc[nH]2)n1,"enzyme activity, inhibitor, radiometric",1 µM,remaining activity,99%
O=C(Nc1ccc(Oc2ccc(F)cc2)cc1)N1CCc2ncccc2[C@H]1c1ccc(F)cc1,"cell-free assay, competition with immobilised ligand",1 µM,remaining binding,86%
c1cc(CN2CCOCC2)cc(Nc2ncc(C3CC3)c(NCCc3c[nH]cn3)n2)c1,"enzyme activity, inhibitor, radiometric",1 µM,remaining activity,50%
C[C@@H](c1cccc(C#N)c1)n1cc(Cl)cc(C(N)=O)c1=N,"cell-free assay, competition with immobilised ligand",1 µM,remaining binding,89%
